System: MS2 coat protein
Test: apparent Kd, MS2 coat protein; higher = weaker binding; RNA-MaP array; FMN 200 µM where present
Summary of the method: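 The apparent Kd is the median of filtered binding-curve fits, one per cluster, to green signal normalised to red-channel RNA signal and control-cluster median Fmax. The clusters were on Illumina sequencing chips, and stalled E. coli RNA polymerase had transcribed the designs on them. Titration used SNAP-549-labelled MS2 coat protein from 0.7 or 1.5 nM, doubling to 3 µM, without and then with constant ligand, in 100 mM Tris-HCl pH 7.5, 80 mM KCl, 4 mM MgCl2, BSA, DTT, yeast tRNA and Tween-20.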

[1] = designed as: OFF switch for flavin mononucleotide, no ligand
[2] = ligand present: flavin mononucleotide, designed as: OFF switch for flavin mononucleotide
[3] = designed as: ON switch for flavin mononucleotide, no ligand
[4] = ligand present: flavin mononucleotide, designed as: ON switch for flavin mononucleotide

| Sequence | apparent Kd [1] | apparent Kd [2] | apparent Kd [3] | apparent Kd [4] |
| --- | --- | --- | --- | --- |
| UAAAAGCUAGGAUAUACAUGAGGAUCACCCAUGUCAACCACACGGAUGCGCCGAGCAUGUAGAAGGAGCACCGG | 0.0182 µM | 0.0241 µM |  |  |
| UAAAAUCAUGUAGGAUAUGCGUGGCGAAGCUAUGCAGAAGGACAUGAGGAUCACCCAUGUCUUACCUAGCGUACUAGGUUAAAG | 0.0197 µM | 0.107 µM |  |  |
| UAAAAUCAUGUAGGAUAUGCGUGGCGAAGCUAUGCAGAAGGACAUGAGGAUCACCCAUGUCUUACUGUGCGUACACAGUUAAAG | 0.0167 µM | 0.0795 µM |  |  |
| UAAACAUGAGGAUCACCCAUGUAAAGAUCGGUAGUAGAGAGUGAGGAUAUACUAAAUUUUAUGGAGUAGAAGGCACUGGGUUCU |  |  | 0.0401 µM | 0.0323 µM |
| UAAAGACAUGAGGAUCACCCAUGUGAGGAUAUCGGAGAUAACGGAACAUCAAGUUCGGCGAGAAGGCACAGGAA | 0.0539 µM | 0.0581 µM |  |  |
| UAAAUGUGAGGAUAUUCGUUGAACUCGGAGACGAGUUUAACGGAGAAGGCACAUGAGGAUCACCCAUGUUCCUU | 0.0204 µM | 0.211 µM |  |  |
| UAAAUUAACAAGAAGGCUAACAUGAGGAUCACCCAUGUUGUACAUGGAUAUAGAGGAUAUUGCUAAUAUUUAUUUAUCAUAAUU | 0.0218 µM | 0.0173 µM |  |  |
| UAACCGCAGCAGAAGGGACGUCGGGUGGACUAGUCAGGAUAUGCAUGCCGGCAUAGACAUGAGGAUCACCCAUGUACGAGUGGC |  |  | 0.347 µM | 0.0876 µM |
| UAAGUCUAAUGAGGAUAUCGUAAUGAAACAUUAUGAGAAGGCAUACAAUCAUGAGGACAUGAGGAUCACCCAUGUUGUGACCAU |  |  | 0.0336 µM | 0.0162 µM |
| UAAUAAAACGAUCGGCGGUCCAUACAUGAGGAUCACCCAUGUAGAAGGCACUCUACAAAGUAGAGUGAGGAUAUACAAGAUCGA | 0.015 µM | 0.258 µM |  |  |
| UAAUAAUAAUAAUAAUGGACUGAUACAUGAGGAUCACCCAUGUAGGAUAUGCAGUGGAAUACACUGCAGAAGGACAUACAGUCC | 0.0166 µM | 0.0172 µM |  |  |
| UAAUAAUAAUAAUAGCAGUUUACAUGAGGAUCACCCAUGUAUAAGGAUAUCGUCAGGAAUACUGACGAGAAGGUAUACAUCUGC | 0.0203 µM | 0.0336 µM |  |  |
| UAAUCGUUGCAGAAGGUUAUUAUUAUAACGUGACACUUAACAUGAGGAUCACCCAUGUUUUUGAUGAAGGAUAUGCAACGGUAG | 0.00804 µM | 0.00771 µM |  |  |
| UAAUCUCAGAUAGGAUAUAUAGGAUAAUUUAAGACCGAACAUGAGGAUCACCCAUGUGAUUAUUCGUAGAAGGAUCAAUGACCC |  |  | 0.0783 µM | 0.0762 µM |
| UAAUUUUUAGUAAGGAUAUCGGUCCCAAGGGACAACGAGAAGGUACAUGAGGAUCACCCAUGUGAUUAAAGAAU | 0.0282 µM | 0.221 µM |  |  |
| UACAAUCUAUCUGAGGAUAUCAUGAAAAAAACAUGAGGAUCACCCAUGUGCAGGAAAACUGCAUAUGAGAAGGCAGAUAGAUUGU |  |  | 0.77 µM | 0.0257 µM |
| UACAUGAGGAUCACCCAUGUUUUGUCGUGUAUGGUAUUUAUCUAGGAUAUCAAUUGAUUUAAUUAUGAGAAGGAGAAUAUUAAU | 0.0365 µM | 0.0307 µM |  |  |
| UACCUCUCAGGAUAUGAGCAGCAGGACAUGAGGAUCACCCAUGUUAUAUAGGGUCCUGGUUUAGAAGGGAGCGAAU | 0.026 µM | 0.0281 µM |  |  |
| UACGACUUCGUAGGAUAUGUAUUUCAUUUCUACAUGAGGAUCACCCAUGUUUGCAUUUUUUUUUGACAGAAGGACGUAAUCGUA |  |  | 0.0154 µM | 0.0105 µM |

| Sequence | apparent Kd [1] | apparent Kd [2] | apparent Kd [3] | apparent Kd [4] |
| --- | --- | --- | --- | --- |
| UACGGACAUGAGGAUCACCCAUGUGAGGAUAUCGAUAACGAUAGCAUAAUAUAAUCGGCGAGAAGGCACAGCGU | 0.0327 µM | 0.0409 µM |  |  |
| UAGAAGUCAGGAUAUGCAUGGCGGGACUUGCGUCGUGGCGUGCAGAAGGGACAUGAGGAUCACCCAUGUGGAGU | 0.179 µM | 0.23 µM |  |  |
| UAGAAGUCAGGAUAUGCUGCUCGUCACUUGCGUGAUGAGUAGCAGAAGGGACAUGAGGAUCACCCAUGUAAAGG | 0.208 µM | 0.424 µM |  |  |
| UAGAUGGGAGGAUAUACGUAGAUACAGAUUCAUGUAGUGCUACAUGAGGAUCACCCAUGUAGAAGGCCCGUCUU | 0.0394 µM | 0.33 µM |  |  |
| UAGAUGGGAGGAUAUACGUAGAUACAGAUUCGUGUAGUGCUACAUGAGGAUCACCCAUGUAGAAGGCCCGUCUU | 0.0136 µM | 0.0229 µM |  |  |
| UAGAUGGGAGGAUAUACGUAGAUGCGGAUUCGUGUGGUGCUACAUGAGGAUCACCCAUGUAGAAGGCCCGUCUU | 0.0171 µM | 0.0722 µM |  |  |
| UAGAUGGGAGGAUAUGCGUAGAUACGGAUUCGUGUGGUGCUACAUGAGGAUCACCCAUGUAGAAGGCCCGUCUU | 0.0128 µM | 0.0186 µM |  |  |
| UAGAUUAGAAGUUAACAUGAGGAUCACCCAUGUAUUGGAACAGAGGAUAUGCAUGUUUGAUAGUAGCAGAAGGCUGAAGGUGGA |  |  | 0.0981 µM | 0.104 µM |
| UAGCAAACGACCUGUGUGUGACAUGAGGAUCACCCAUGUUAGAGAAGGCCGAUAGCGCCGCGUACGGAGGAUAUCUGACAGGGA | 0.0241 µM | 0.0303 µM |  |  |
| UAGGACGUCGUAGGAUAUGUAGGAUAUUCCUACAUGAGGAUCACCCAUGUUGACAUGGAAGAAGGACAGAAGGACGAUGUCCAU |  |  | 0.224 µM | 0.00461 µM |
| UAGGACUUCGUAGGAUAUGUAUUUGAUUUCUACAUGAGGAUCACCCAUGUUUGCAUUUUUUUUUGACAGAAGGACGUGGUCCUA |  |  | 0.0168 µM | 0.0132 µM |
| UAGGAUCAACGAGGAUAUAAUAGGUUCAAUUUUUUAUAUUGUUUACAUGAGGAUCACCCAUGUUAUUAGAAGGCGUAUGGGAUU |  |  | 0.0535 µM | 0.0369 µM |
| UAGGUACAUGAGGAUCACCCAUGUGAGGAUAUAGUUGAAGAUUGCGAGAGGGAGAGGACUAGAAGGCACAGUGG | 0.0505 µM | 0.069 µM |  |  |
| UAGGUGUGAGGAUAUGGUAAAGAUAAGAUGAUGAAAGAACUCCAGAAGGCACAUGAGGAUCACCCAUGUAGAUG | 0.028 µM | 0.0708 µM |  |  |
| UAGGUUGUCGUAGGAUAUGUAGGAUAUUCCUACAUGAGGAUCACCCAUGUUAGCAUGGAAGAAGGACAGAAGGACGAUGACCUU |  |  | 0.889 µM | 0.0156 µM |
| UAUAAAAUAGGAUGACAUGAGGAUCACCCAUGUUGCGCGAGGAGAAGGCCCAUUCGGCAACUAUGGGAGGAUAUCCAUCGCCUG |  |  | 0.0665 µM | 0.0241 µM |
| UAUAACCGAGGAUAUACAUGAGGAUCACCCAUGUAAUGUAGUAUAAUGUAUGUAAAAUGUAGAAGGUGGGAUGU | 0.0544 µM | 0.047 µM |  |  |
| UAUAUAAUUAAGAGCUGGAAUAAAACAUGAGGAUCACCCAUGUAGGAUAUCAGCACGAUAAGUGCUGAGAAGGACAACCAGCUC | 0.0158 µM | 0.0169 µM |  |  |
| UAUAUACAUGAGGAUCACCCAUGUAAGGAUAUGCUUUAUUAUUAUUAUUAUUAUUAUUGCAGAAGGUACAAUAU | 0.032 µM | 0.0298 µM |  |  |

| Sequence | apparent Kd [1] | apparent Kd [2] | apparent Kd [3] | apparent Kd [4] |
| --- | --- | --- | --- | --- |
| UAUAUAUAAUAUAUUAACAUGAGGAUCACCCAUGUCGCUAGACAGGAUAUAUUUAAUUUUUUUAAGUAGAAGGGUCAUAUAAUU |  |  | 0.0683 µM | 0.0809 µM |
| UAUAUAUAGGCAGGAUAUACAUGAAUAUAUAUGAUGUAGUAUGAUGUAACAUGAGGAUCACCCAUGUAGAAGGGCCAAUAUAUA | 0.048 µM | 0.152 µM |  |  |
| UAUAUAUAGUAAGGAUAUGUAAUUAUUUUAUACACAGAAGGUACUGACAUGAGGAUCACCCAUGUUUUAGUGUGGGCAUGUAGA | 0.0553 µM | 0.0865 µM |  |  |
| UAUAUAUAGUAAGGAUAUGUAUUAAUUUUAUAAACAGAAGGUACUGACAUGAGGAUCACCCAUGUUUUAGUGUGGGCAUGUAGA | 0.102 µM | 0.169 µM |  |  |
| UAUAUAUAGUAAGGAUAUGUAUUAUUUUUAUAAACAGAAGGUACUGACAUGAGGAUCACCCAUGUUUUAGUGUGGGCAUGUAGA | 0.0491 µM | 0.0704 µM |  |  |
| UAUAUGUCAGGAUAUUAGUUGUGGACGAAUUUCACUUCUGCUGAGAAGGGACAUGAGGAUCACCCAUGUUCCUC | 0.0154 µM | 0.016 µM |  |  |
| UAUGGUUAAGUCAGGAUAUACGUGCAGUUUUCUGAGUAGAAGGGACAUGAGGAUCACCCAUGUAUGGUAGUGUU | 0.0722 µM | 0.0736 µM |  |  |
| UAUGGUUAAGUCAGGAUAUACUAAUAGAAAUCUGUGUAGAAGGGACAUGAGGAUCACCCAUGUAUGGUAGUGUU | 0.0687 µM | 0.0751 µM |  |  |
| UAUUAAUGCAAGGAUAUGCUAUUAAUUUAUUUUGCAGAAGGUGCAACAUGAGGAUCACCCAUGUUGGAGGGUAU | 0.022 µM | 0.0343 µM |  |  |
| UAUUACCUAGGAUAUACAUGAGGAUCACCCAUGUCACGGGUCAACUUGUCCUACGCGUGUAGAAGGAGGGACCC | 0.021 µM | 0.0214 µM |  |  |
| UAUUACCUAGGAUAUACAUGAGGAUCACCCAUGUCACGGGUCAACUUGUCCUAUGCGUGUAGAAGGAGGGACCC | 0.0198 µM | 0.0213 µM |  |  |
| UAUUCACAUGAGGAUCACCCAUGUAGAAGGCCGAGCCUGGCCACGGUUACACGCCGUGGAGAGCCGGAGGAUAUACAGCUGGUG | 0.111 µM | 0.0309 µM |  |  |
| UAUUUAUAGCAAGGAUAUGAUUAUUAUUAUUUAUCAGAAGGUGCACAUGAGGAUCACCCAUGUUUUAUAUAUAAUAAUUUAAUU | 0.113 µM | 0.0306 µM |  |  |
| UAUUUGCAAGGAUAUGAUUUAAGUAACAUGAGGAUCACCCAUGUUUAUCCGUUGUUAUGUUCAGAAGGUGCGUGAU | 0.0508 µM | 0.0724 µM |  |  |
| UAUUUGUGAGGAUAUGAGUCGUAGAACAAUAGUACUACGUCUCAGAAGGCACAUGAGGAUCACCCAUGUACCUC | 0.0179 µM | 0.122 µM |  |  |
| UCAACUCCCGUCAGGAUAUGUUGCUCUAGGGAGCAGUAGAAGGGACAUGAGGAUCACCCAUGUUAUCCGUGUAU | 0.0172 µM | 0.0206 µM |  |  |
| UCACAGGGAGGAUAUACAUGAGGAUCACCCAUGUGAAUCUUCGACCUGCAGGUACUUUGUAGAAGGCCCAGUGG | 0.107 µM | 0.123 µM |  |  |
| UCACGGAGCCUAGGAUAUACAUGAGGAUCACCCAUGUAUUAACGUUAGUGCUGGACUGAUUUGCUGUAGAAGGAGGUCACCGAA | 0.0209 µM | 0.0431 µM |  |  |

Reference: the EternaBench riboswitch data
